# Bioassay records: PubChem, several laboratories
# INS promoter inh: TRM-6 insulin promoter activity inhibition. TRM-6 cells (human fetal islet line), insulin promoter-eGFP reporter, imaging; reporter expression induced with tamoxifen. inhibition, % at 2 µM. hit rate 0.9% among 130,000. AID 1273;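 active means inhibition above the mean plus 3 SD, with well images judged a real hit on visual review, cut at about 60% in these data, passing the limit was not always enough; inconclusive means inhibition over the cutoff but images rejected on review; inactive means inhibition not above the cutoff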
# NPY-Y2 PAM-ag: potentiates or activates human NPY-Y2 receptor. AID 1359. hit rate 0.45% among 220,000. cells expressing NPY-Y2, potentiator/agonist read-out. activation, % at 3.6 µM. P49146; in the data active means activation above about 27%;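 further: cells stimulated with NPY near EC25 plus isoproterenol at EC100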
# NPY1 pot ag: potentiators or agonists of human neuropeptide Y receptor Y1 | P25929 | NPY-Y1 expressing cells, potentiator/agonist activation | activation, % at 3.6 µM | hit rate 0.37% among 220,000; in the data active means activation above about 33%, passing the limit was not always enough;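 further: cells stimulated with NPY at EC10 then isoproterenol at EC100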
# Target sequence (P25929 whole entry, looked up): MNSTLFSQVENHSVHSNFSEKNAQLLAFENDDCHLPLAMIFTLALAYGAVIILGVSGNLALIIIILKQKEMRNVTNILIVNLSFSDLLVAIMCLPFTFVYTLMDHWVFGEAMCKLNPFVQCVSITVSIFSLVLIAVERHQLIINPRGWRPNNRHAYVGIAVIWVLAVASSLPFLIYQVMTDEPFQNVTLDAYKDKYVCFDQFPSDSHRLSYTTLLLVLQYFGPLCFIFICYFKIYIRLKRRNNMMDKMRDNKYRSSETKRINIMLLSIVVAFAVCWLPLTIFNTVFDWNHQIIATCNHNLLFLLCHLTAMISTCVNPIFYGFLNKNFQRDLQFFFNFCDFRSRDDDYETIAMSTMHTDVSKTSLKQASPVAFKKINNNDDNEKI
# Insulin prom up: MIN6 insulin promoter up-regulation | MIN6 insulin promoter-GFP reporter, high-content imaging; active compounds read high | z-score at 5 µM | hit rate 0.3% among 190,000 | AID 1625;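 active means z-score above 3 at 5 µM with at least 500 cells counted in the well; inconclusive means wells under 500 cells, flagged as cytotoxic or low count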
# NPY Y1 blocker: NPY-Y1 (human) receptor antagonism. hit rate 1% among 200,000. P25929. inhibition, % at 3.6 µM. HEK293-CNG Y1 cells, membrane potential fluorescence; NPY at EC95, then isoproterenol;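 active means inhibition above the campaign mean inhibition of all tested compounds plus 3 SD, cut at about 20% in these data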
#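 System: HEK293 cells with Y1 receptor plus CNG channel / Probe or stimulus: NPY 25 nM then isoproterenol 1 µM plus Ro 20-1724 25 µM / Compound: one concentration, 3.6 µM, in 0.4% DMSO / Schedule: compound incubation 1 h at room temperature, readout 45 min post-stimulation / Measured by: membrane potential fluorescence / Read-out: % inhibition of NPY effect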
# NPY Y2 blocker: NPY-Y2 (human) receptor antagonism; P49146; NPY-Y2 expressing cells, antagonist mode; inhibition, % at 2.7 µM; hit rate 0.99% among 140,000; AID 793; in the data active means inhibition above about 17%
# Hits are given with their value; 0 = inactive; ? = inconclusive; - = no result shown. This is a sample that favours compounds with a hit; in the whole collection about 2.5% have one here.
SMILES,INS promoter inh,NPY-Y2 PAM-ag,NPY1 pot ag,Insulin prom up,NPY Y1 blocker,NPY Y2 blocker
COc1ccccc1NC(=O)/C=C\C(=O)O,100,0,0,0,0,-
COc1ccc(N2C(=O)CC2(C#N)c2ccc(OCc3ccccc3)cc2)cc1 (configuration not stated),0,0,0,0,0,0
COCCCn1c(=S)[nH]c2c(sc3ccccc32)c1=O,0,0,0,-,0,-
CN(C)c1nc(Cl)nc(NCCOc2ccccc2)n1,66,0,0,0,0,0
CCOC(=O)N1CCN(CC(O)COc2ccccc2C(C)C)CC1 (configuration not stated),0,58.8,79.0,0,0,0
O=C(COc1ccc(Cl)cc1)NCCSCc1cccc(Cl)c1,0,0,0,0,0,17
CC(=O)Nc1ccc(NC(=O)c2ccc(CSc3ccccc3)o2)cc1,82,0,0,0,0,-
CCN(CCNC(=O)C1CCCN(S(=O)(=O)CC)C1)c1ccccc1 (configuration not stated),0,0,0,3.1,0,0
COc1cc(/C=N/N2C(=O)c3ccccc3NC2(C)c2cccc([N+](=O)[O-])c2)cc(Br)c1O (configuration not stated),0,0,0,0,0,17
CCOc1ccccc1CN(Cc1ccco1)S(=O)(=O)c1ccc(-n2cnnn2)c(OC)c1,0,0,0,0,38,18
CC1(C)CC(=O)C2=C(C1)OC(N)=C(C#N)C2c1cn(-c2ccccc2)nc1-c1ccc(F)cc1 (configuration not stated),-,65.4,67.9,0,0,0
CCC(=O)Nc1ccc2c(c1)nc(CN1CCN(C(C)=O)CC1)n2C,0,0,0,0,0,0
Cc1ccc(N(CC(=O)N/N=C/c2ccc(OC3CSC3)cc2)S(=O)(=O)c2ccccc2)cc1,-,0,0,0,0,0
CC(=O)N(Cc1cccs1)Cc1cc2ccc(C)c(C)c2nc1Cl,0,0,0,0,0,-
CCOC(=O)c1cnc(-n2nc(C)cc2C)nc1NC,-,0,0,0,0,0
OC1(c2cn(Cc3ccccc3)nn2)CCCCC1,-,0,0,5.88,0,0
CC1=NN(c2ccc(Cl)cc2)C(=O)/C1=C\c1cccn1-c1ccc(S(N)(=O)=O)cc1,0,49,60,-,0,0
O=C(Cc1ccccc1)NN1C(=O)/C(=C/c2ccccc2C(=O)O)SC1=S,-,0,0,-,0,-
COc1ccc(C2c3c(-c4cc(Cl)c(C)cc4O)n[nH]c3C(=O)N2Cc2cccnc2)cc1OC (configuration not stated),0,0,0,0,44.7,55.3
Cc1cccc(C)c1N1C(=O)C2ON(c3ccccc3)C(c3ccncc3)C2C1=O (configuration not stated),-,0,0,0,0,0
Clc1ccc(CN2C3=NCCCN3c3ccccc32)cc1Cl,-,0,0,0,21,-
CCOc1ccc(N=c2oc3cc(O)ccc3cc2C(=O)NCC2CCCO2)cc1 (configuration not stated),0,0,0,0,0,0
CC1(C)COC(c2coc3ccccc3c2=O)OC1,100.0,0,0,0,0,0
O=C(Cn1cnc([N+](=O)[O-])n1)N/N=C/c1ccccc1O,0,0,0,-,0,0
CC(C)NCC(O)COC1CCC(C(C)(C)C)CC1 (configuration not stated),-,0,0,0,0,-
SMILES,INS promoter inh,NPY-Y2 PAM-ag,NPY1 pot ag,Insulin prom up,NPY Y1 blocker,NPY Y2 blocker
CCOC(=O)N1CCN(CC(O)COc2cc(C)ccc2C(C)C)CC1 (configuration not stated),0,80.6,92.2,0,0,0
O=c1c(-c2nc3ccccc3s2)cccn1Cc1ccc(Cl)c(Cl)c1,0,0,0,0,0,0
CC(=O)Nc1c(C(=O)c2ccccc2)oc2ccccc12,71.4,0,0,0,0,0
O=c1[nH]c(-c2ccccn2)cc2ccccc12,67,0,0,0,0,0
Cc1ccc(NCc2nnc(SCc3ccc(C#N)cc3)n2Cc2ccco2)c(C)c1,-,0,0,0,0,0
O=C(COC(=O)CCSc1ccc(Cl)cc1)NCc1ccccc1Cl,67,0,0,0,0,0
COc1ccc(Nc2nc(N3CCCCC3)c3ccccc3n2)cc1,0,0,0,0,34,41
Cn1c(=O)c2c(nc(SCC(=O)c3ccccc3F)n2C)n(C)c1=O,0,0,0,0,0,-
CC(C)NCC(O)COC1C2CC3CC(C2)CC1C3 (configuration not stated),-,32,48,0,0,-
O=C(C1CCCCN1S(=O)(=O)c1ccccc1[N+](=O)[O-])N1CCCCC1 (configuration not stated),0,0,0,-,0,-
CC1CCN(C(=O)CN(c2ccccc2)S(=O)(=O)N(C)C)CC1,0,0,0,0,0,-
Cc1c(C(=O)Cc2ccccc2)n(C)c2ccccc12,-,0,0,0,0,-
O=C(Nc1ccc2c(c1)OCO2)C1CCCN1C(=O)OCc1ccccc1 (configuration not stated),0,0,0,0,0,0
Cn1ncc(C#N)c1/N=C/N(Cc1ccccc1)Cc1ccccc1,0,0,0,0,22,26
CCC(C)(CC(=O)N(C)CCC#N)c1ccccc1 (configuration not stated),0,0,0,0,0,0
CC(C)c1nnc(NC(=O)CCC(=O)Nc2ccccc2)s1,-,0,0,0,-,-
Cc1cc([N+](=O)[O-])cc(C)c1OCC(=O)N/N=C/c1ccc(OC(=O)c2ccccc2Br)cc1,0,0,0,0,0,0
Cc1cc(N/C(=N/S(=O)(=O)c2cc(F)ccc2F)c2ccccc2)n(-c2ccccc2)n1,0,0,0,0,0,-
CCCCC[C@H](O)/C=C/[C@@H]1[C@@H](C/C=C\CCCC(=O)OC)[C@@H](O)C[C@H]1O,0,0,0,-,63,20
CCN(c1ccc(C)c(C)c1)S(=O)(=O)c1c(C)[nH]c(=O)[nH]c1=O,0,0,0,0,0,0
COc1cc2c(cc1OC)C(C)N(C(=O)c1cccs1)CC2 (configuration not stated),-,0,0,0,0,-
CC(C)(CO)Nc1nc(Cl)nc(NC2CCCCC2)n1,-,0,0,0,-,-
CN1C(=O)/C(=C/C=C2\SCCN2C)N(C)C1=S,89,0,0,0,0,-
COc1ccc(N(C(=O)CCl)C(C(=O)NCCc2ccccc2)c2cccs2)cc1 (configuration not stated),0,35.1,54.1,-,0,0
Cc1ccc(S(=O)(=O)N/N=C/c2cccn2-c2ccc(Cl)cc2)cc1,-,0,0,-,0,0
SMILES,INS promoter inh,NPY-Y2 PAM-ag,NPY1 pot ag,Insulin prom up,NPY Y1 blocker,NPY Y2 blocker
Cc1occc1-c1nnc(-c2cc([N+](=O)[O-])cc([N+](=O)[O-])c2)o1,-,0,0,0,0,-
c1ccc2[nH]c(N3CCOCC3)nc2c1,61,0,0,0,0,0
Cc1ccccc1NCN1C(=O)C2CCC(C)(C1=O)C2(C)C (configuration not stated),-,0,0,0,-,-
Cc1c(Cl)c([N+](=O)[O-])nn1CC(=O)NC(C)C1CC2CCC1C2 (configuration not stated),0,0,0,0,20,21
CC1CCC(n2c(=S)[nH]c3ccccc3c2=O)CC1 (configuration not stated),80,0,0,0,0,0
CCc1ccc(-n2c(=O)c3c(C)c(C(=O)N(C)C)sc3n(CC(=O)NCC3CCCO3)c2=O)cc1 (configuration not stated),0,0,0,0,0,-
COC(=O)CSc1nc2nc(C)c(Br)cc2[nH]1,0,0,0,0,0,0
COc1ccc(NS(=O)(=O)c2cc(C)ccc2NC(=O)c2cc(C)oc2C)cc1,0,0,0,0,23,36
